Laboratory results reported in ChEMBL document CHEMBL4330057, “Second generation of diazachrysenes: Protection of Ebola virus infected mice and mechanism of action” (Eur J Med Chem, 2019).
Calls of active or inactive are those of the source. No cut-off for these calls is given here.

What was measured:
Ebolavirus [1] = assay: Antiviral activity against Ebolavirus; assay type: functional, organism-based; details: Orthoebolavirus
Ebolavirus [2] = assay: Antiviral activity against Ebolavirus H. sapiens-wt/1995/Kikwit-9510621 infected in human HeLa cells assessed as inhibition of viral infection pretreated for 2 hrs followed by viral infection and measured after 48 hrs by EboV GP immunostaining based high content imaging analysis; assay type: functional, organism-based; details: Orthoebolavirus, H. sapiens-wt/1995/Kikwit-9510621, HeLa; for EC50: read-out: EC50
Ebolavirus [3] = assay: Antiviral activity against Ebolavirus H. sapiens-wt/1995/Kikwit-9510621 infected in HFF assessed as inhibition of viral infection pretreated for 2 hrs followed by viral infection and measured after 48 hrs by EboV GP immunostaining based high content imaging analysis; assay type: functional, organism-based; details: Orthoebolavirus
[4] = Selectivity index, ratio of CC50 for human HeLa cells to EC50 for Ebolavirus H. sapiens-wt/1995/Kikwit-9510621 infected in human HeLa cells; assay type: toxicity, cell-based; details: read-out: Ratio CC50/EC50
[5] = Toxicity in 6 hrs post fertilized zebrafish embryo assessed as lethal effect on egg coagulation up to 50 uM up to 120 hrs post fertilization by inverted microscopic method; design: species or system Danio rerio; details: in vivo
[6] = Toxicity in 6 hrs post fertilized zebrafish embryo assessed as teratogenic effect by measuring malformation of eyes up to 50 uM up to 120 hrs post fertilization by inverted microscopic method; design: species or system Danio rerio; details: in vivo
[7] = Toxicity in 6 hrs post fertilized zebrafish embryo assessed as teratogenic effect by measuring malformation of tail up to 50 uM up to 120 hrs post fertilization by inverted microscopic method; assay type: tissue-based, Danio rerio; details: in vivo
[8] = Toxicity in 6 hrs post fertilized zebrafish embryo assessed as teratogenic effect by measuring pericardial edema up to 50 uM up to 120 hrs post fertilization by inverted microscopic method; design: species or system Danio rerio; details: in vivo
[9] = Toxicity in 6 hrs post fertilized zebrafish embryo assessed as teratogenic effect by measuring yolk edema up to 50 uM up to 120 hrs post fertilization by inverted microscopic method; design: species or system Danio rerio; details: in vivo
[10] = Myelotoxicity in 6 hrs post fertilized transgenic mpx:GFP zebrafish embryo assessed as reduction in neutrophil occurrence up to 20 uM measured at 72 hrs hrs post fertilization by fluorescence assay; design: species or system Danio rerio
How it was run: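 Tg(mpx:GFP) zebrafish embryos with GFP-labelled neutrophils were treated with compound. At 72 hpf, neutrophil fluorescence of the whole embryo and neutrophil occurrence were assessed.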

[11] = Drug uptake in C57Bl/6 mouse serum at 10 mg/kg/day, ip qd for 7 days measured on day 5 at 15 to 180 mins post dose by UHPLC/MS analysis; assay type: ADME, organism-based; details: in vivo, read-out: Drug uptake
[12] = Drug uptake in C57Bl/6 mouse serum at 10 mg/kg/day, ip qd for 7 days measured on day 7 at 5 to 240 mins post dose by UHPLC/MS analysis; assay type: ADME, organism-based; details: in vivo, read-out: Drug uptake
HeLa [13] = assay: Induction of lysosomotropism in human HeLa cells infected with Ebolavirus assessed as clustering of late endosomes/lysosomes in cytoplasm at 2 uM for 1 hr by Lysosensor DND189 staining based assay; assay type: functional, cell-based
How it was run: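 HeLa cells treated 1 h (2 μM; bafilomycin A1 0.01 μM as control), then LysoSensor DND 189 for 10 min. Washed and imaged live at 443/505 nm (dye) and 405/450 nm (compound). Fluorescence intensity/area quantified. Mean ± SD of 8 wells, about 3000 cells each, three independent experiments.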

HeLa [14] = assay: Induction of lysosomotropism in human HeLa cells infected with Ebolavirus assessed as increase in fluorescence intensity of acid compartments at 2 uM for 1 hr by Lysosensor DND189 staining based assay; assay type: functional, cell-based
How it was run: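 HeLa cells were pretreated 1 h with compound (Bafilomycin A1 at 0.01 μM as acidification control), then stained with LysoSensor DND 189 for 10 min and washed. Live imaging at Ex/Em 443/505 nm. Fluorescence intensity per area was quantified by image analysis. Eight wells per point, about 3000 cells/well, mean ± SD, three independent experiments.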

Cytochrome P450 3A4 = Cytochrome P450 3A4 (Homo sapiens, UniProt P08684); assay: Inhibition of CYP3A4 (unknown origin) using 7-benzyloxy-4-trifluoromethylcoumarin as substrate; assay type: ADME
Sequence of Cytochrome P450 3A4 (P08684 whole entry): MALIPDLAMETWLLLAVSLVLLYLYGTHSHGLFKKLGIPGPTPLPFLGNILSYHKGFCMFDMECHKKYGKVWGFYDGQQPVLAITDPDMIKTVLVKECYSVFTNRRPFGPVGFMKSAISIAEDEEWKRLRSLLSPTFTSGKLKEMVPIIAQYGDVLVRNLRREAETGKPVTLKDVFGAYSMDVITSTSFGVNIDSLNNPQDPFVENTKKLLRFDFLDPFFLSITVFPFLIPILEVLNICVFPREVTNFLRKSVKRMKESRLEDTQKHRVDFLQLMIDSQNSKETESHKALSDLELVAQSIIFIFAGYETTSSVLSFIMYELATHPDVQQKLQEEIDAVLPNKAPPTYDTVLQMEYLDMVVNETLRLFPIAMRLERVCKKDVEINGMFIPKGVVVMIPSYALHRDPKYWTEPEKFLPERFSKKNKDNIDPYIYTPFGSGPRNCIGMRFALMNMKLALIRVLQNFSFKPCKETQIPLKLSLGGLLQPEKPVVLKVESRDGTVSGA
How it was run: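 CYP IC50 was taken from the net fluorescent signal after incubation at 37 °C for a set time with active cytochrome P450 enzyme and a fluorescent probe substrate.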

[15] = Clearance in human liver microsomes after 1 hr; assay type: ADME, Microsome; details: read-out: CLH
How it was run: (§1)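 Substrate depletion with mouse or human liver microsomes, 1 h at 37 °C. Clearance (μL/min/mg) and half-life derived.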

[16] = Half life in mouse liver microsomes; assay type: ADME, Microsome; how it was run: as §1
[17] = Half life in human liver microsomes; assay type: ADME, Microsome; how it was run: as §1
[18] = Apparent permeability from basolateral to apical side in MDCK cells; assay type: ADME, cell-based, Canis lupus familiaris; details: dog
How it was run: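 Apparent permeability measured in MDCK cell monolayers, apical→basolateral and basolateral→apical directions, three biological replicates.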

[19] = Drug metabolism in C57Bl/6 mouse assessed as oxygenation metabolite formation at 20 mg/kg/day, ip qd for 7 days measured at 24 hrs post last dose by UHPLC/MS analysis; assay type: ADME, organism-based; details: in vivo
How it was run: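 Serum from two mice dosed 20 mg/kg/day i.p. taken 24 h after the last dose. Compound quantified by UHPLC/MS and screened for M+2, M+16, M-2 and M+32 products or combinations.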

[20] = Hepatotoxicity in 6 hrs post fertilized transgenic l-fabp:EGFP zebrafish embryo assessed as change in liver area index up to 30 uM up to 120 hrs post fertilization by fluorescence assay; assay type: toxicity, Danio rerio; details: in vivo
How it was run: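 Tg(l-fabp:EGFP) zebrafish embryos exposed from 6 hpf. At 120 hpf, liver area index (liver area/lateral body area) and liver fluorescence assessed by in vivo imaging.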

[21] = Acute toxicity in C57Bl/6 mouse assessed as effect on behavior at 20 mg/kg/day, ip qd for 7 days measured twice daily for 28 days; assay type: organism-based; details: in vivo, 672 h
How it was run: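 Six healthy mice received 20 mg/kg i.p. once daily for seven doses. Behaviour and appearance observed twice daily for 28 days after the last dose.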

[22] = Solubility of the compound in deionized water; assay type: physicochemical
Zaire ebolavirus = assay: Antiviral activity against Ebolavirus Mayinga infected in Balb/c mouse assessed as protection against viral infection by measuring host survival at 10 mg/kg, ip administered 2 hrs prior to viral infection daily for 6 days and measured for 14 days relative to control; assay type: functional, 1976
[23] = Toxicity in Balb/c mouse infected with Ebolavirus Mayinga assessed as weight loss at 1 to 10 mg/kg, ip administered 2 hrs prior to viral infection daily for 6 days and measured for 14 days; assay type: organism-based; details: in vivo, 336 h
[24] = system: Vesicular stomatitis virus; assay: Antiviral activity against VSV expressing GFP infected in human HeLa cells assessed as inhibition of viral infection at 2 uM pre-incubated for 2 hrs followed by viral infection and measured after 6 hrs by cell mask deep red staining based assay; assay type: functional, organism-based
How it was run: (§2)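 HeLa cells pretreated 2 h with compound, then infected with rVSV-EBOV-GP-GFP (8 h) or VSV-GFP (6 h), and stained with Cell Mask Deep Red. Relative inhibition = 1 minus (% GFP-expressing cells normalised to mock). Mean ± SD of three replicates, representative of three independent experiments.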

[25] = system: Vesicular stomatitis virus; assay: Antiviral activity against VSV expressing GFP infected in human HeLa cells assessed as inhibition of viral infection at 50 uM pre-incubated for 2 hrs followed by viral infection and measured after 6 hrs by cell mask deep red staining based assay; assay type: functional, organism-based; how it was run: as §2

Structure (SMILES) | EC90 (Ebolavirus [2]) [nM] | EC50 (Ebolavirus [2]) [nM] | EC50 (Ebolavirus [3]) [nM] | EC90 (Ebolavirus [3]) [nM] | selectivity ratio [4] | Activity [5] | Activity [6] | Activity [7] | Activity [8] | Activity [9] | Activity (HeLa [13]) | Activity (HeLa [14]) | also measured
Cl.Cl.Cl.Cl.c1cc(NCCN2CCOCC2)c2ccc3c(ccc4c(NCCN5CCOCC5)ccnc43)c2n1 | < 5000 | 700 | 550 | 1360 | > 28.5 | Non-Toxic | Non-Toxic | Non-Toxic | Non-Toxic | Non-Toxic | Active | Active | EC50 (Ebolavirus [1]): 700 nM; Activity [10]: Non-Toxic; concentration [11]: 460 to 1030 nM; concentration [12]: 460 to 650 nM
Cl.Cl.Cl.Cl.c1cc(NCCCCN2CCOCC2)c2ccc3c(ccc4c(NCCN5CCOCC5)ccnc43)c2n1 | 850 | 260 | 210 | 780 | 30 | Non-Toxic | Non-Toxic | Non-Toxic | Non-Toxic | Non-Toxic | Active | Active | INH (Cytochrome P450 3A4): > 10 µM; microsomal CLint [15]: 32.9 µL/min/mg; half-life [16]: 62.1 min; half-life [17]: 42.1 min; Papp B→A [18]: 43.2 to 67.3 ×10⁻⁶ cm/s; Drug metabolism [19]: Metabolite_Notdetected; Activity [20]: Non-Toxic; Activity [21]: Non-Toxic; solubility [22]: ≥ 25 mg/mL; Activity (Zaire ebolavirus): 100%; Activity [23]: Non-Toxic; Activity [24]: inactive; Activity [25]: Active
